Source: PubChem
Hits are enriched below; roughly 6.5% of the tested compounds scored in any of these assays.
tolC growth inh – growth inhibitors of E. coli tolC mutant, primary screen, strain BW25113 ΔtolC::kan, 384-well | OD615 | growth inhibition, % at 10 µM (by protocol) | hit rate 2.2% among 65,000 | AID 573, 2007;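 active = growth inhibition at or above a cutoff equal to the mean over every tested compound plus 3 SD, cut at about 60% in these data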;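 note: growth measured after 20 h incubation at 37 °C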
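Material: E. coli BW25113 ΔtolC::kan, tolC deletion mutant strain. Measure: percent growth inhibition. Schedule: 37 °C, 20 h exposure. Doses: single-point testing at 10 µM. Signal: A615 absorbance measurement. Buffer or medium: kanamycin-containing LB broth (50 µg/mL).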
PostGolgi yeast – phenotypic screen on post-Golgi transport, primary screen. post-Golgi transport phenotypic cell assay. inhibition, % at 10 µM. hit rate 0.9% among 98,000. AID 739, 2007;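 note: yeast cells grown in 1536-well plates; yeast grown about 18 h at 30C before absorbance read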
Ecoli WT expand – growth inhibitors of wild-type E. coli, primary screen, strain BW25113, expanded library, OD600 | hit rate 0.15% among 98,000 | growth inhibition, % at 100 µM | OD600 absorbance;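 active = growth inhibition above about 50% at one test dose, limit read from the data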;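 note: growth measured after 20 h incubation at 37 °C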
PostGolgi ctrl – growth inhibition of yeast control strain, primary screen, counter-screen for post-Golgi transport modulator project; efflux-deficient yeast background strain, growth absorbance A615, 16 h; AID 738, 2007; inhibition, % at 10 µM; hit rate 5% among 98,000
PTK2B oligo ant – antagonists of Pyk2 self-association, primary screen, Q293 cells, FERM NanoBiT luminescence, HTS; AID 1347419, 2020; z-score (the deposit names both 25 µM and 10 µM); Protein-tyrosine kinase 2-beta (Homo sapiens), Q14289; active compounds read low; hit rate 0.83% among 99,000;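 active = Z-score of -3 or lower, scaled per plate to the spread of control and sample wells; inactive = z-score above -3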;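 note: negative z-score means lost luminescence so less FERM oligomerization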
Target sequence (Q14289 whole entry, looked up): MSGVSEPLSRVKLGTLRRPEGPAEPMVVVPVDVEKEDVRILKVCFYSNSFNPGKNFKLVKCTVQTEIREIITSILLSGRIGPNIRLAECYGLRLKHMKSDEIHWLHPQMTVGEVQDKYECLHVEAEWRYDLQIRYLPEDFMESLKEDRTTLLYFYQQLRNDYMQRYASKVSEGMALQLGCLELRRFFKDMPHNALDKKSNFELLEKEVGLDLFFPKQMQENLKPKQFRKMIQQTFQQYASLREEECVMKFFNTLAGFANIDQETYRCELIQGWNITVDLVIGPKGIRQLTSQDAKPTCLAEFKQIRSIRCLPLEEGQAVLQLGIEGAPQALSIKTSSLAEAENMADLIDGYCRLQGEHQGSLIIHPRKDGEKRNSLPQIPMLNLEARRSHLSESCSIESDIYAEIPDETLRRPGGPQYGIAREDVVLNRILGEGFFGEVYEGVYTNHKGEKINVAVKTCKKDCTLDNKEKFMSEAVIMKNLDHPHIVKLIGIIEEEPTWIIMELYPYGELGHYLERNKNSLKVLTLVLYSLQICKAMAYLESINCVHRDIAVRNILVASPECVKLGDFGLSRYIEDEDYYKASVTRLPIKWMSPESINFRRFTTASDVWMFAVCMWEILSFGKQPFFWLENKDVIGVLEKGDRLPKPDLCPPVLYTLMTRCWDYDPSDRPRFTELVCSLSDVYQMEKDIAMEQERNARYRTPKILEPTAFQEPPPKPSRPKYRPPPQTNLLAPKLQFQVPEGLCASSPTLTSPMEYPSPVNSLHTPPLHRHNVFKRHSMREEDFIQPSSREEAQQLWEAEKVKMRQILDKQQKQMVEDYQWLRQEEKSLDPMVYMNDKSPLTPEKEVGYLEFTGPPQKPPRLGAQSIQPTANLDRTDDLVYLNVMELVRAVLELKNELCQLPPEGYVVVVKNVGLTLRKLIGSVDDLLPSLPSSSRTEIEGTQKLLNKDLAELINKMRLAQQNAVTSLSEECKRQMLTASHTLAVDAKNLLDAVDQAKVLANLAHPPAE
Candida biofilm – clotrimazole potentiators killing Candida biofilms, primary screen, with clotrimazole, Alamar Blue; AID 834, 2007; C. albicans biofilm + clotrimazole; hit rate 0.14% among 85,000; inhibition, % at 6 µM;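 active = inhibition above 20%; inactive = inhibition below 20%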;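 note: preformed 24 hr biofilms exposed to compound for 48 hr; 0% = biofilm without compound and 100% = blank killed by clotrimazole plus chlorhexidine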
Starred values were filed as active, the others as inactive; nt = no result shown. Cut-off read from the data, not from the text of the source, unless noted: active = inhibition above about 30%; inactive = the rest.

SMILES	tolC growth inh	PostGolgi yeast	Ecoli WT expand	PostGolgi ctrl	PTK2B oligo ant	Candida biofilm
COc1ccc(OC)c(C2C3=C(N=C4SCC(=O)N42)c2ccccc2CC3)c1 (stereo not drawn)	27	-8	-4	-2	-0.77	7
N#CCC(=O)N/N=C/c1ccc(Sc2nc3ccccc3s2)o1	nt	-1	1	16	-0.3	nt
COc1ccccc1NC(=O)N(Cc1ccc2c(c1)OCO2)Cc1nc2ccccc2c(=O)[nH]1	-19	24	-14	-6	-4*	-1
COc1cc(-c2nnc3sc(-c4ccccn4)nn23)cc(OC)c1OC	11	nt	nt	nt	nt	-1
N#CCc1ccc(C(=O)c2ccccc2F)s1	nt	4	7	6	0.49	nt
COCC(=O)Nc1nc2ccc(C)cc2s1	-7	-2	7	7	-0.03	6
CCCOc1ccc(/C=C/C(=O)Nc2ccc([N+](=O)[O-])cc2)cc1	nt	7	-18	95*	1.1	nt
N#CC1=C(N)NC(SCc2ccccc2)=C(C#N)C12CCCCC2	62*	103*	16	91*	-0.95	5
COc1ccccc1Nc1nc(N)nc(CN2CCc3ccccc3C2)n1	13	nt	nt	nt	-0.22	nt
Cc1cc2cc(C)c3nnc(SCC(=O)N4CCc5ccccc54)n3c2cc1C	nt	1	-6	-11	nt	nt
O=S(=O)(Cc1ccccc1Cl)N1CCN(Cc2ccc3c(c2)OCO3)CC1	23	89*	0	35*	-0.25	nt
COC(=O)c1ccc2c(=O)n(CC3CCCO3)c(SCC(=O)Nc3ccccc3Cl)nc2c1 (stereo not drawn)	nt	4	-1	20	-0.51	3
COc1ccc(-c2cc(C(F)(F)F)c3c(=O)n(-c4ccccc4)[nH]c3n2)cc1	nt	13	1	33*	-4.1*	-1
CCOC(=O)c1c(C)nc2c(c1-c1cc(OC)ccc1OC)C(=O)c1ccccc1-2	nt	-11	-8	4	-2.2	nt
CC1CC(c2ccccc2)n2nc(NC(=O)c3ccco3)nc2N1 (stereo not drawn)	-4	-6	-4	0	-0.91	7
COc1ccc2c(=O)c3c(=O)n(Cc4ccco4)c(C(C)C)nc3oc2c1	5	nt	nt	nt	-1.2	3
O=C(CN1CCN(S(=O)(=O)c2ccc(F)cc2)CC1)Nc1ccc2c(c1)OCCO2	7	-1	1	14	-0.12	7
CNc1cc(CSC)nc(SCc2ccc(Cl)cc2Cl)n1	nt	-10	-13	39*	-1.6	nt
Cc1ccc(CNc2cc(-c3nn4c(C)nnc4s3)ccc2C)s1	7	8	-7	32*	-0.32	-2
COc1ccc(C(=O)CSc2nc(N)nc(SC)c2C#N)cc1	nt	0	0	33*	-0.1	1
COc1cccc(NC(=O)COC(=O)c2c3c(nc4ccccc24)CCC(C)C3)c1 (stereo not drawn)	nt	9	-7	10	-4.7*	1
CCOC(=O)Nc1ccc2c(c1)N(C(=O)CCN1CCN(C)CC1)c1ccccc1S2	nt	-4	-3	2	0.72	2
CC1=C(C(=O)OC(C)C)C(c2ccccc2)NC(=S)N1C (stereo not drawn)	nt	nt	nt	nt	0	nt
COc1ccc(/C(O)=C2\C(=O)C(=O)N(CC3CCCO3)C2c2cc(OC)ccc2OC)cc1 (stereo not drawn)	100*	0	-2	5	1.2	6
CN(C)c1ccc(-c2nn3c(-c4ccc(Cl)cc4)nnc3s2)cc1	16	6	-4	7	1	6
SMILES	tolC growth inh	PostGolgi yeast	Ecoli WT expand	PostGolgi ctrl	PTK2B oligo ant	Candida biofilm
COCC(C)n1c(C)cc(C(=O)COC(=O)c2nc3nc(C)cc(C)n3n2)c1C (stereo not drawn)	-24	8	0	33*	-0.64	0
NS(=O)(=O)c1ccc(Nc2nc(-c3ccc4ccccc4c3)cs2)cc1	nt	-3	-5	42*	-1.8	-3
COCn1c(-c2ccc(OC)cc2)nc2ccccc21	nt	nt	nt	nt	0.14	2
COc1ccc(CNC(=O)COc2ccc(S(=O)(=O)NC(C)C)cc2)cc1	-8	3	-6	4	0.2	2
COc1ccc(C)cc1S(=O)(=O)N1CCC(C)CC1	4	5	1	42*	-0.82	6
Clc1cc(Sc2ccc(Br)cc2)nnc1-c1ccccc1	nt	-8	-16	65*	-2.9	nt
CCNC(=O)C1CC(=O)N(c2ccc(Br)cc2)C1 (stereo not drawn)	-12	-8	13	5	-0.14	8
CC1CCN(CCC(=O)Nc2ccc3c(c2)CCC3)CC1	nt	nt	nt	nt	0.36	13
CCOC(=O)N1CCC2(CC1)C(C#N)=C(N)OC1=C2C(=O)CC(C)C1 (stereo not drawn)	nt	1	-5	15	-0.26	1
Clc1cccc(-c2ccc(/C=N/n3cnnc3)o2)c1	-5	-1	6	-2	-0.27	1
COc1cccc(-c2cc(C(F)(F)F)nc(-n3cc(Cl)cn3)n2)c1	nt	17	-3	10	0.09	10
Cc1ccccc1C(=O)OCCN1CCOCC1	nt	nt	nt	nt	1.2	nt
N/C(COc1cccc(Cl)c1)=N\NS(=O)(=O)c1ccccc1	nt	-3	-1	6	0.24	nt
COc1ccc(OC(=O)c2ccc3nsnc3c2)cc1	nt	3	-5	-5	1.5	-5
Cc1c(C(=O)NCc2cccnc2)oc2ccc(S(=O)(=O)N3CCCC(C)C3)cc12 (stereo not drawn)	12	6	-9	33*	-0.33	4
COc1ccc(NC(=O)C2C(=O)NC3(C)CC2c2ccccc2O3)cc1 (stereo not drawn)	-14	11	-1	8	1.4	7
CNC(=S)Nc1cc(OC)ccc1OC	nt	2	-4	3	-0.43	nt
O=c1c2cc(N3CCOCC3)ccc2[nH]c(=S)n1Cc1ccc(Cl)cc1	nt	1	-2	40*	0.21	2
COc1ccc(C2=NN3C(C2)c2ccccc2OC32C(=O)N(C)c3ccccc32)cc1 (stereo not drawn)	nt	4	-3	30*	-0.06	nt
COc1ccc(-c2cc3nc(C)cc(N)n3n2)cc1	nt	-16	13	1	0.31	2
O=C(OCCN1C(=O)c2ccccc2C1=O)c1cccc(OC(F)F)c1	12	2	-10	36*	0.38	8
CC1CCCN(S(=O)(=O)c2ccc(NC(=O)CCN3C(=O)c4ccccc4C3=O)cc2)C1 (stereo not drawn)	nt	42*	-7	18	-1.1	8
COc1ccc(OC)c(NC(=O)CCN2CCCCCC2)c1	nt	nt	nt	nt	-0.77	4
Cc1cc(/C=N/NC(=O)c2cccc([N+](=O)[O-])c2)c(C)n1-c1ccc(Cl)cc1Cl	nt	34*	-18	14	0.62	nt
O=c1c2cc(Br)cc(Br)c2oc2nc3n(c(=O)c12)CCCS3	nt	4	2	43*	nt	7
C/C(=N\OC(=O)NC1CCCCC1)c1sc(-c2ccccc2)nc1C	nt	-2	-12	34*	-2.7	nt
CCN(CC(=O)Nc1ccc2c(c1)OC(F)(F)O2)Cc1nc2ccccc2c(=O)[nH]1	nt	-7	7	9	-3.9*	1
CSc1nc2ccc(Nc3nc(N4CCOCC4)nc(N4CCOCC4)n3)cc2s1	4	11	-4	15	-3.4*	4
